Reference: ChEMBL document CHEMBL3085754, “Clicking 3'-azidothymidine into novel potent inhibitors of human immunodeficiency virus” (J Med Chem, 2013)
The source made the active and inactive calls. The calls are words filed in the database; no cut-off is given here.

What was measured:
CEM-SS [1] = assay: Cytotoxicity against human CEM-SS cells assessed as cell viability at 10 uM after 6 days by MTS assay relative to control; type: cell-based; settings: 144 h
[2] = system: Human immunodeficiency virus 1; assay: Antiviral activity against Human immunodeficiency virus 1 3B infected in human CEM-SS cells assessed as inhibition of virus-induced cytopathic effect at 10 uM after 6 days by MTS assay relative to control; type: functional; settings: 144 h
[3] = system: Human immunodeficiency virus 1; assay: Antiviral activity against wild type Human immunodeficiency virus 1 expressing p24 infected in human HeLa P4/R5 cells up to 10 uM preincubated for 16 hrs prior to virus infection measured after 48 hrs by beta-galactosidase-based single replication cycle assay; type: functional, organism-based
Procedure, shortened: (§1)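 P4R5 indicator cells express CD4, CXCR4, CCR5 and an HIV LTR-driven β-galactosidase reporter, and were kept in DMEM/10% FBS with puromycin. Cells were seeded at 5×10^3 per well and exposed to varying drug concentrations for 16 h. They were then inoculated with 25 ng HIV-1 p24 per well. Infection was quantified 48 h post-infection by fluorescence-based β-galactosidase detection.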

[4] = system: Human immunodeficiency virus 1; assay: Ratio of EC50 for NNRTI-resistant Human immunodeficiency virus 1 to EC50 for wild type Human immunodeficiency virus 1 expressing p24; type: functional
[5] = system: Human immunodeficiency virus 1; assay: Antiviral activity against NNRTI-resistant Human immunodeficiency virus 1; type: functional, organism-based
[6] = system: Human immunodeficiency virus 1; assay: Antiviral activity against wild type Human immunodeficiency virus 1 expressing p24 infected in human HeLa P4/R5 cells preincubated for 16 hrs prior to virus infection measured after 48 hrs by beta-galactosidase-based single replication cycle assay; type: functional, organism-based; settings: Human immunodeficiency virus 1, P4/R5; procedure, shortened: as §1
[7] = Therapeutic index, ratio of CC50 for human CEM-SS cells to EC50 for Human immunodeficiency virus 1 3B; type: cell-based; settings: read-out: Ratio CC50/EC50
CEM-SS [8] = assay: Cytotoxicity against human CEM-SS cells assessed as cell viability after 6 days by MTS assay; type: cell-based; settings: cem-ss, 144 h
[9] = system: Human immunodeficiency virus 1; assay: Antiviral activity against Human immunodeficiency virus 1 3B infected in human CEM-SS cells assessed as inhibition of virus-induced cytopathic effect after 6 days by MTS assay; type: functional, organism-based; settings: 144 h

| SMILES | Activity (CEM-SS [1]) | inhibition at 10 µM [2] | also measured |
| --- | --- | --- | --- |
| Cc1cn([C@H]2C[C@H](n3nncc3-c3ccc(Cl)cc3)[C@@H](CO)O2)c(=O)[nH]c1=O | 100% | 23% |  |
| Cc1cn([C@H]2C[C@H](n3nncc3COc3ccccc3)[C@@H](CO)O2)c(=O)[nH]c1=O | 100% | 51% |  |
| Cc1cn([C@H]2C[C@H](n3cc(-c4ccc(-c5ccccc5)cc4)nn3)[C@@H](CO)O2)c(=O)[nH]c1=O | 88% | 91% |  |
| Cc1cn([C@H]2C[C@H](n3nncc3-c3ccc(Oc4ccccc4)cc3)[C@@H](CO)O2)c(=O)[nH]c1=O | 97% | 67% | Activity [3]: inactive |
| Cc1cn([C@H]2C[C@H](n3cc(CO)nn3)[C@@H](CO)O2)c(=O)[nH]c1=O | 100% | 5% |  |
| Cc1cn([C@H]2C[C@H](n3cc(-c4ccc(Cl)c(Cl)c4)nn3)[C@@H](CO)O2)c(=O)[nH]c1=O | 100% | 6% |  |
| Cc1cn([C@H]2C[C@H](n3cc(-c4ccccc4)nn3)[C@@H](CO)O2)c(=O)[nH]c1=O | 100% | 24% |  |
| Cc1cn([C@H]2C[C@H](n3cc(-c4ccc5[nH]ccc5c4)nn3)[C@@H](CO)O2)c(=O)[nH]c1=O | 100% | 35% |  |
| Cc1cn([C@H]2C[C@H](n3cc(-c4ccc(Cl)cc4)nn3)[C@@H](CO)O2)c(=O)[nH]c1=O | 100% | 0% |  |
| Cc1cn([C@H]2C[C@H](n3cc(-c4ccc(Oc5ccccc5)cc4)nn3)[C@@H](CO)O2)c(=O)[nH]c1=O | 100% | 0% |  |
| COc1ccc2ccc(OCc3cnnn3[C@H]3C[C@H](n4cc(C)c(=O)[nH]c4=O)O[C@@H]3CO)cc2c1 | 99% | 10% |  |
| Cc1cn([C@H]2C[C@H](n3cc(COc4cccc5ccccc45)nn3)[C@@H](CO)O2)c(=O)[nH]c1=O | 100% | 5% |  |
| COc1ccc2cc(-c3cn([C@H]4C[C@H](n5cc(C)c(=O)[nH]c5=O)O[C@@H]4CO)nn3)ccc2c1 | 95% | 35% |  |
| Cc1cn([C@H]2C[C@H](n3nncc3C3(O)c4ccccc4-c4ccccc43)[C@@H](CO)O2)c(=O)[nH]c1=O | 97% | 0% |  |
| Cc1cn([C@H]2C[C@H](n3cc(-c4cc5ccccc5c5ccccc45)nn3)[C@@H](CO)O2)c(=O)[nH]c1=O | 100% | 42% | Ratio EC50 [4]: 0.2; EC50 [5]: 1000 nM; EC50 [6]: 4.7 µM |
| Cc1cn([C@H]2C[C@H](n3cc(-c4cccc5ccccc45)nn3)[C@@H](CO)O2)c(=O)[nH]c1=O | 100% | 1% |  |
| Cc1cn([C@H]2C[C@H](n3nncc3C3CCCCC3)[C@@H](CO)O2)c(=O)[nH]c1=O | 88% | 43% | Activity [3]: inactive |
| Cc1cn([C@H]2C[C@H](n3cc(COc4ccc5ccccc5c4)nn3)[C@@H](CO)O2)c(=O)[nH]c1=O | 100% | 0% |  |
| Cc1cn([C@H]2C[C@H](n3cc(C4CC4)nn3)[C@@H](CO)O2)c(=O)[nH]c1=O | 100% | 1% |  |
| COc1ccc2cc(OCc3cn([C@H]4C[C@H](n5cc(C)c(=O)[nH]c5=O)O[C@@H]4CO)nn3)ccc2c1 | 100% | 0% |  |

| SMILES | Activity (CEM-SS [1]) | inhibition at 10 µM [2] | also measured |
| --- | --- | --- | --- |
| Cc1cn([C@H]2C[C@H](n3cc(-c4ccc5ccccc5c4)nn3)[C@@H](CO)O2)c(=O)[nH]c1=O | 98% | 33% | Ratio EC50 [4]: 0.3; EC50 [5]: 2100 nM; EC50 [6]: 7.2 µM |
| Cc1cn([C@H]2C[C@H](n3nncc3-c3ccc(Cl)c(Cl)c3)[C@@H](CO)O2)c(=O)[nH]c1=O | 100% | 31% | Activity [3]: inactive |
| Cc1cn([C@H]2C[C@H](n3cc(-c4ccnc5ccccc45)nn3)[C@@H](CO)O2)c(=O)[nH]c1=O | 100% | 44% |  |
| Cc1cn([C@H]2C[C@H](n3cc(C4CCCCC4)nn3)[C@@H](CO)O2)c(=O)[nH]c1=O | 100% | 0% |  |
| Cc1cn([C@H]2C[C@H](n3nncc3CO)[C@@H](CO)O2)c(=O)[nH]c1=O | 100% | 0% |  |
| Cc1cn([C@H]2C[C@H](n3nncc3-c3ccccc3)[C@@H](CO)O2)c(=O)[nH]c1=O | 100% | 44% |  |
| COc1ccc2ccc(OCc3cn([C@H]4C[C@H](n5cc(C)c(=O)[nH]c5=O)O[C@@H]4CO)nn3)cc2c1 | 100% | 0% |  |
| Cc1cn([C@H]2C[C@H](n3nncc3-c3ccnc4ccccc34)[C@@H](CO)O2)c(=O)[nH]c1=O | 94% | 74% |  |
| Cc1cn([C@H]2C[C@H](n3cc(C4(O)c5ccccc5-c5ccccc54)nn3)[C@@H](CO)O2)c(=O)[nH]c1=O | 100% | 11% |  |
| COC(=O)C(Cc1ccc(OCc2cnnn2[C@H]2C[C@H](n3cc(C)c(=O)[nH]c3=O)O[C@@H]2CO)cc1)NC(=O)OC(C)(C)C (some centres undefined) | 90% | 17% |  |
| Cc1cn([C@H]2C[C@H](n3nncc3C3CC3)[C@@H](CO)O2)c(=O)[nH]c1=O | 100% | 17% |  |
| COc1ccc2cc(-c3cnnn3[C@H]3C[C@H](n4cc(C)c(=O)[nH]c4=O)O[C@@H]3CO)ccc2c1 | 100% | 43% | Ratio EC50 [4]: 0.4; EC50 [5]: 1800 nM; EC50 [6]: 4.1 µM |
| COc1ccc2cc(OCc3cnnn3[C@H]3C[C@H](n4cc(C)c(=O)[nH]c4=O)O[C@@H]3CO)ccc2c1 | 100% | 57% | Activity [3]: inactive |
| Cc1cn([C@H]2C[C@H](n3cc(COc4ccccc4)nn3)[C@@H](CO)O2)c(=O)[nH]c1=O | 85% | 7% |  |
| COC(=O)C(Cc1ccc(OCc2cn([C@H]3C[C@H](n4cc(C)c(=O)[nH]c4=O)O[C@@H]3CO)nn2)cc1)NC(=O)OC(C)(C)C (some centres undefined) | 99% | 0% |  |
| Cc1cn([C@H]2C[C@H](n3nncc3-c3ccc4[nH]ccc4c3)[C@@H](CO)O2)c(=O)[nH]c1=O | 82% | 12% |  |
| Cc1cn([C@H]2C[C@H](n3nncc3-c3ccc(-c4ccccc4)cc3)[C@@H](CO)O2)c(=O)[nH]c1=O | 80% | 63% | Activity [3]: inactive |
| Cc1cn([C@H]2C[C@H](n3nncc3-c3cc4ccccc4c4ccccc34)[C@@H](CO)O2)c(=O)[nH]c1=O | 100% | 100% | EC50 [6]: > 5 µM; selectivity ratio [7]: 210; CC50 (CEM-SS [8]): 21 µM; EC50 [9]: 100 nM |
| Cc1cn([C@H]2C[C@H](n3nncc3COc3cccc4ccccc34)[C@@H](CO)O2)c(=O)[nH]c1=O | 93% | 42% | Activity [3]: inactive |
| Cc1cn([C@H]2C[C@H](n3nncc3-c3ccc4ccccc4c3)[C@@H](CO)O2)c(=O)[nH]c1=O | 100% | 37% |  |
